Reference: ChEMBL document CHEMBL1134648 (J Med Chem, 2001)

What was measured:
[1] = biological target: Coagulation factor X (Homo sapiens, UniProt P00742); assay: Binding affinity against human coagulation factor X
[2] = organism: Homo sapiens; assay: In vitro human activated partial thromboplastin time of the compound.; format: functional
[3] = biological target: Prothrombin (Homo sapiens, UniProt P00734); assay: In vitro activity against human thrombin.
[4] = biological target: T1, Coagulation factor X (Oryctolagus cuniculus, UniProt O19045); assay: In vitro activity against rabbit FXa.
T1 sequence (O19045 whole entry): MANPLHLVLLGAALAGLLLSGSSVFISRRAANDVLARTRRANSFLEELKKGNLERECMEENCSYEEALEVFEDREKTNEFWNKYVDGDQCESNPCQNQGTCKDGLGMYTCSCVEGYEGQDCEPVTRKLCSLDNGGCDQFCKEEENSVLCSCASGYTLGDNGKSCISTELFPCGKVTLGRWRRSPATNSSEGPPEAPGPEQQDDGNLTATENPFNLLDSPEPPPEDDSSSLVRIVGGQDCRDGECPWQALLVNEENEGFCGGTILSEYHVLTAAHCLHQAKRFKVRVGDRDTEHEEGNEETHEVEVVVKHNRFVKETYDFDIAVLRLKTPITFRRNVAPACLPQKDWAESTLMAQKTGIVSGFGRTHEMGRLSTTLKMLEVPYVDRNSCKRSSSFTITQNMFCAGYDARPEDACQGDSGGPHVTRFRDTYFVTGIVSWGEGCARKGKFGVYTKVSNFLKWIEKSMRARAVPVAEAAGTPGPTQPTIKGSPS

[5] = biological target: Trypsin (Homo sapiens, UniProt P07477+P07478+P35030); assay: In vitro activity against human trypsin.; format: protein assay
[6] = organism: Oryctolagus cuniculus; assay: (§1) Antithrombotic efficacy in a rabbit arteriovenous shunt thrombosis model.; format: functional
[7] = organism: Homo sapiens; assay: In vitro Activated partial thromboplastin time of the compound.; format: functional
[8] = organism: Oryctolagus cuniculus; assay: as §1; format: functional; remark: listed apart in the source
Summary of the method: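 Test agents were given to rabbits by intravenous continuous infusion in an arterio-venous shunt thrombosis model.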

[9] = biological target: Urokinase-type plasminogen activator (Homo sapiens, UniProt P00749); assay: In vitro activity against human urokinase
[10] = biological target: Plasma kallikrein (Homo sapiens, UniProt P03952); assay: In vitro activity against human Plasma kallikrein.; format: cell-free
[11] = biological target: Plasminogen (Homo sapiens, UniProt P00747); assay: In vitro activity against human plasmin
[12] = biological target: Coagulation factor IX (Homo sapiens, UniProt P00740); assay: In vitro activity against human factor IXa
[13] = biological target: Vitamin K-dependent protein C (Homo sapiens, UniProt P04070); assay: In vitro activity against human Activated protein C
[14] = biological target: Tissue-type plasminogen activator (Homo sapiens, UniProt P00750); assay: In vitro activity against human tissue plasminogen activator
[15] = biological target: T1, Coagulation factor X; assay: In vitro activity against rabbit factor Xa

Chain of Coagulation factor X (Homo sapiens, UniProt P00742) (P00742 41-179 limits assumed): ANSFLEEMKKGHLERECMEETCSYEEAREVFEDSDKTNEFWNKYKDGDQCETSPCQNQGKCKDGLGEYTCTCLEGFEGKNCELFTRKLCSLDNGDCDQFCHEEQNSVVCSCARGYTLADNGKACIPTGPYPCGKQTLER
Chain of Coagulation factor X (Homo sapiens, UniProt P00742) (P00742 235-488 limits assumed): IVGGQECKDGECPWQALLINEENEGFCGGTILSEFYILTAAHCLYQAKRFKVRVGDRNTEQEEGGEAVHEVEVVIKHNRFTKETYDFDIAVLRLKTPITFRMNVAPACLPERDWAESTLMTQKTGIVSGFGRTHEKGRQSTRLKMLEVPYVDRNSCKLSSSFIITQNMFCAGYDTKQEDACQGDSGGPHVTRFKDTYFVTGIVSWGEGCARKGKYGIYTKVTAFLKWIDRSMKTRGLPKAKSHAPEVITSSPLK
Chain of Coagulation factor IX (P00740 47-191 limits assumed): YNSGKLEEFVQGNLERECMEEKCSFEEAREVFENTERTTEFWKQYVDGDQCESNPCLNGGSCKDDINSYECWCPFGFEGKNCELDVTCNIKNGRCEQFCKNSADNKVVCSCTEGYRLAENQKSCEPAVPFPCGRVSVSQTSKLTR
Chain of Coagulation factor IX (P00740 227-461 limits assumed): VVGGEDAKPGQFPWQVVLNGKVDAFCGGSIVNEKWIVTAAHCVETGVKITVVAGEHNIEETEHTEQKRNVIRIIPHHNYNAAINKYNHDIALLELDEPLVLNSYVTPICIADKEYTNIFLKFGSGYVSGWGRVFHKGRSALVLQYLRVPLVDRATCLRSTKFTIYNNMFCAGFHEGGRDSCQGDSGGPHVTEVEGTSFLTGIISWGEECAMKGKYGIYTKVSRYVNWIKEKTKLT
Chain of Plasma kallikrein (P03952 20-390 limits assumed): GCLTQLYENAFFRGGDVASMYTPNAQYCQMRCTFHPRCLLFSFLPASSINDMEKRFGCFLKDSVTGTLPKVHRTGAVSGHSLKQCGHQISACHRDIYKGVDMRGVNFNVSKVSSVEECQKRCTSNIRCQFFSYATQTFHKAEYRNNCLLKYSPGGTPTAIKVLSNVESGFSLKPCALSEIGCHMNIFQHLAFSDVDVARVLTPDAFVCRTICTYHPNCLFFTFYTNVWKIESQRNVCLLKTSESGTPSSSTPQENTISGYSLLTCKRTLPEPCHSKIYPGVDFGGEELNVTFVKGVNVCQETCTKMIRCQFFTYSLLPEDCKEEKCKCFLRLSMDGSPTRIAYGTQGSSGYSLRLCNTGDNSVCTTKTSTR
Chain of Plasma kallikrein (P03952 391-638 limits assumed): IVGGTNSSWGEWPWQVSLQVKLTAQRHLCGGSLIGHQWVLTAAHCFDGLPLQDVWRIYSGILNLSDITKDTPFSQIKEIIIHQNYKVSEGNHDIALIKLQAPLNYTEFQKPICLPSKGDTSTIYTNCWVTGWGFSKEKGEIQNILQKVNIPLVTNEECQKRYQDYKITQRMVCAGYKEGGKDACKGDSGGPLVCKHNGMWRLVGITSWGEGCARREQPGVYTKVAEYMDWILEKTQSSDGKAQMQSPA
Chain of Vitamin K-dependent protein C (P04070 43-197 limits assumed): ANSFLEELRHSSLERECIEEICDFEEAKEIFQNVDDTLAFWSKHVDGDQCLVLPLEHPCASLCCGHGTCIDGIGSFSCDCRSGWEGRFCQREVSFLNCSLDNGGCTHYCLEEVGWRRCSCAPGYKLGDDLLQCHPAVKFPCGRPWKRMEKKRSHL
Chain of Vitamin K-dependent protein C (P04070 212-461 limits assumed): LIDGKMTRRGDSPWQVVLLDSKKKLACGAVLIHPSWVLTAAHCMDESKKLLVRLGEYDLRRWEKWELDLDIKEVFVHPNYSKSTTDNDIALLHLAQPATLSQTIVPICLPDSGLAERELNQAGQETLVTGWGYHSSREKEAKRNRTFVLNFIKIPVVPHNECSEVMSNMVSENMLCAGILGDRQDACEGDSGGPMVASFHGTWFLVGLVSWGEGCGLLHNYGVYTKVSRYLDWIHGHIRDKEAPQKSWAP
Chain of Plasminogen (P00747 97-580 limits assumed): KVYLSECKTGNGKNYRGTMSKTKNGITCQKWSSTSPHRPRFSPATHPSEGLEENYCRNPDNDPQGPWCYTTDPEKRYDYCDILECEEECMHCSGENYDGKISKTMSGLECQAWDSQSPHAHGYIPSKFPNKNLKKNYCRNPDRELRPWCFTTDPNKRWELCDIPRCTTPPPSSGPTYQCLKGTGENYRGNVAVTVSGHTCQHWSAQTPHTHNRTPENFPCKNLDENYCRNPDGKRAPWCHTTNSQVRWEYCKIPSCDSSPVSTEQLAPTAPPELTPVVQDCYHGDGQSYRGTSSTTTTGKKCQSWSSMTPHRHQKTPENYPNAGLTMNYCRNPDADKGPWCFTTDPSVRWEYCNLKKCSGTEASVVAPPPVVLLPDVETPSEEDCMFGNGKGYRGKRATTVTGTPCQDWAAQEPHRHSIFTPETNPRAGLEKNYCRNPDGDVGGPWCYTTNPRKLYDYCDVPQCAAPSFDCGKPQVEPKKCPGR
Chain of Plasminogen (P00747 581-810 limits assumed): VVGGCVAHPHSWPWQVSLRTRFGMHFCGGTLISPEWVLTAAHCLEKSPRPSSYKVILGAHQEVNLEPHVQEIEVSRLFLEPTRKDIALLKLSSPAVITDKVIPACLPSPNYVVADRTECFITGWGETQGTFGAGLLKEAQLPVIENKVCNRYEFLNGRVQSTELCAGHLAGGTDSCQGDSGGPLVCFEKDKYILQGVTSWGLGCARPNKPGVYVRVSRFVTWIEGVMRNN
Chain of Tissue-type plasminogen activator (P00750 whole entry): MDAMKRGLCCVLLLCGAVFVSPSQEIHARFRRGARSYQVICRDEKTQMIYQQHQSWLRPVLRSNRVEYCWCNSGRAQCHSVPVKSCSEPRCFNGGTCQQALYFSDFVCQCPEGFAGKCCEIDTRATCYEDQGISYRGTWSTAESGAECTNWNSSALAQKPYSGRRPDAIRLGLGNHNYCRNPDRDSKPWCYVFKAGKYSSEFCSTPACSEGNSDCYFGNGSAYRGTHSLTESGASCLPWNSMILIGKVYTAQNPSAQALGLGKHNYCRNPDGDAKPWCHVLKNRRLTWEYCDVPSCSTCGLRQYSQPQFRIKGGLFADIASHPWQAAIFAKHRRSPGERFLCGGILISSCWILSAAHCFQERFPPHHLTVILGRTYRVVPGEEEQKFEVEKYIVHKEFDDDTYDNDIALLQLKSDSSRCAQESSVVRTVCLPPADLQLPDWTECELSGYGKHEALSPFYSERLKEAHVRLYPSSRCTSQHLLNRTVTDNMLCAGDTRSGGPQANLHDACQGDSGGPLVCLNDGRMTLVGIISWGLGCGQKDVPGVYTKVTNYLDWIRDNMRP

| SMILES | Ki [1] [nM] | Ki [3] [nM] | Ki [5] [nM] | further results |
| --- | --- | --- | --- | --- |
| Cc1cc(C(=O)Nc2ccc(-c3ccccc3S(N)(=O)=O)cc2)n(-c2cccc(CN)c2)n1 | 2.7 | 21000 | – | APTT [2]: 2.3 µM; Ki [4]: 4.1 nM |
| N=C(N)c1cccc(-n2cccc2C(=O)Nc2ccc(-c3ccccc3S(N)(=O)=O)cc2)c1 | 0.8 | 900 | – | – |
| Cc1cc(C(=O)Nc2ccc(-c3ccccc3F)cc2)n(-c2cccc(C(=N)N)c2)n1 | 0.46 | 450 | 100 | – |
| N=C(N)c1cccc(-n2nc(C(F)(F)F)cc2C(=O)Nc2ccc(-c3ccccc3S(N)(=O)=O)cc2F)c1 | < 0.005 | 120 | 4 | – |
| Cc1cc(C(=O)Nc2ccc(-c3ccccc3S(N)(=O)=O)cc2)n(-c2cccc(C(=N)N)c2)n1.O=C(O)C(F)(F)F | – | – | – | ID50 [6]: 0.02 µM/h/kg; APTT [7]: 0.44 µM; Ki [4]: 0.03 nM |
| Cc1cc(C(=O)Nc2ccc(-c3ccccc3S(N)(=O)=O)cc2Br)n(-c2cccc(C(=N)N)c2)n1 | 0.01 | 200 | 17 | – |
| N=C(N)c1cccc(-c2nocc2C(=O)Nc2ccc(-c3ccccc3S(N)(=O)=O)cc2)c1 | – | 2800 | – | – |
| CS(=O)(=O)c1ccccc1-c1ccc(NC(=O)c2cc(C(F)(F)F)nn2-c2cccc(CN)c2)cc1 | 0.38 | 5800 | 100 | ID50 [8]: 2.2 µM/h/kg; APTT [2]: 2.2 µM |
| CS(=O)(=O)c1ccccc1-c1ccc(NC(=O)c2cc(C(F)(F)F)nn2-c2cccc(C(=N)N)c2)cc1 | 0.008 | 70 | 4.3 | – |
| Cc1cc(C(=O)Nc2ccc(-c3ccccc3S(N)(=O)=O)cn2)n(-c2cccc(C(=N)N)c2)n1 | 0.007 | 1400 | 59 | ID50 [8]: 0.07 µM/h/kg |
| NCc1cccc(-n2nc(C(F)(F)F)cc2C(=O)Nc2ccc(-c3ccccc3S(N)(=O)=O)cc2)c1 | 0.91 | 14000 | 120 | ID50 [8]: 1 µM/h/kg; APTT [2]: 6.4 µM; Ki [4]: 2.1 nM |
| Cc1cc(C(=O)Nc2ccc(-c3ccccc3C(F)(F)F)cc2)n(-c2cccc(C(=N)N)c2)n1 | 0.04 | 300 | 49 | ID50 [8]: 0.24 µM/h/kg |
| Cc1cc(C(=O)Nc2ccc(-c3ccccc3S(N)(=O)=O)cc2F)n(-c2cccc(CN)c2)n1 | 1.6 | 12000 | 120 | APTT [2]: 0.92 µM; Ki [4]: 2.2 nM |
| NCc1cccc(-n2nc(C(F)(F)F)cc2C(=O)Nc2ccc(-c3ccccc3S(N)(=O)=O)cc2F)c1 | 0.36 | 2000 | 53 | ID50 [8]: 0.6 µM/h/kg; APTT [2]: 0.91 µM; Ki [4]: 1 nM |
| Cc1cc(C(=O)Nc2ccc(-c3ccccc3S(C)(=O)=O)cc2)n(-c2cccc(CN)c2)n1 | 0.89 | 21000 | 220 | APTT [2]: 1.3 µM |
| N=C(N)c1cccc(-n2nc(C(F)(F)F)cc2C(=O)Nc2ccc(-c3ccccc3S(N)(=O)=O)cn2)c1 | 0.009 | 400 | 59 | – |
| N=C(N)c1cccc(-n2nc(C(F)(F)F)cc2C(=O)Nc2ncc(-c3ccccc3S(N)(=O)=O)cn2)c1 | – | – | 20 | – |
| Cc1cc(C(=O)Nc2ccc(-c3ccccc3S(N)(=O)=O)cc2F)n(-c2cccc(C(=N)N)c2)n1 | 0.005 | 210 | 4.6 | – |
| N=C(N)c1cccc(-n2nc(C(F)(F)F)cc2C(=O)Nc2ccc(-c3ccccc3S(N)(=O)=O)cc2)c1 | 0.015 | 40 | 3.9 | – |
| CCCCc1cc(C(=O)Nc2ccc(-c3ccccc3S(N)(=O)=O)cc2)n(-c2cccc(C(=N)N)c2)n1.O=C(O)C(F)(F)F | 0.06 | 300 | 11 | – |
| N=C(N)c1cccc(-n2nccc2C(=O)Nc2ccc(-c3ccccc3S(N)(=O)=O)cc2)c1 | 0.16 | 900 | – | – |
| Cc1cc(C(=O)N(C)c2ccc(-c3ccccc3S(N)(=O)=O)cc2)n(-c2cccc(C(=N)N)c2)n1.O=C(O)C(F)(F)F | 11 | > 2000 | > 1600 | – |
| CS(=O)(=O)c1ccccc1-c1ccc(NC(=O)c2cc(C(F)(F)F)nn2-c2cccc(C(=N)N)c2)c(F)c1 | < 0.005 | 50 | 3.4 | – |
| Cc1cc(C(=O)Nc2ccc(-c3ccccc3S(N)(=O)=O)cc2Cl)n(-c2cccc(C(=N)N)c2)n1 | 0.009 | 300 | 15 | – |
| Cc1cc(C(=O)Nc2ncc(-c3ccccc3S(N)(=O)=O)cn2)n(-c2cccc(C(=N)N)c2)n1 | 0.041 | 7400 | 150 | ID50 [8]: 0.03 µM/h/kg |
| Cc1cc(C(=O)Nc2ccc(-c3ccccc3S(C)(=O)=O)cc2F)n(-c2cccc(CN)c2)n1 | 480 | 14000 | 130 | ID50 [8]: 0.9 µM/h/kg; APTT [2]: 1.1 µM; Ki [4]: 1.2 nM |
| Cc1cc(C(=O)Nc2ccc(-c3ccccc3S(C)(=O)=O)cc2F)n(-c2cccc(C(=N)N)c2)n1 | 0.02 | 230 | – | – |
| Cc1cc(C(=O)Nc2ccc(-c3ccccc3S(C)(=O)=O)cc2)n(-c2cccc(C(=N)N)c2)n1 | 0.008 | 180 | 13 | – |
| Cc1cc(C(=O)Nc2ccc(-c3ccccc3)cc2)n(-c2cccc(C(=N)N)c2)n1 | 1.3 | 600 | 87 | – |
| CS(=O)(=O)c1ccccc1-c1ccc(NC(=O)c2cc(C(F)(F)F)nn2-c2cccc(CN)c2)c(F)c1.Cl | – | – | – | Ki [9]: > 19000 nM; Ki [10]: 61 nM; Ki [11]: > 35000 nM; ID50 [8]: 1.1 µM/h/kg; Ki [12]: 2200 nM; Ki [13]: 1800 nM; Ki [14]: > 45000 nM; Ki [15]: 0.3 nM |
